According to ChEMBL document CHEMBL3046215, “Aliphatic ketones from Ruta chalepensis (Rutaceae) induce paralysis on root knot nematodes” (J Agric Food Chem, 2011):
Converted amounts (≈) assume the structure as drawn.

test system: Meloidogyne incognita; experiment: Nematicidal activity against second-stage juvenile Meloidogyne incognita (root-knot nematode) assessed as paralysis measured after 1 day; format: functional, organism-based; conditions: 24 h
Procedure, shortened: (§1)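 Compounds diluted from ethanol stocks into water with Tween 20 (final ≤1% ethanol, ≤0.3% Tween). Motile vs paralyzed scored microscopically; Schneider-Orelli correction for water-control paralysis; EC50 by log-logistic regression; six replicates, two experiments.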

Row | SMILES | EC50 [µg/mL]
1 | CCCCCCCCCCCC(C)=O [2-TRIDECANONE] | 204 (≈ 1030 µM)
2 | CCCCCCCC(C)O (stereo not drawn) [2-NONANOL] | 108 (≈ 746 µM)
3 | CCCCCCCCC(C)=O [2-DECANONE] | 55.6 (≈ 356 µM)
4 | CCCCCCCCCC(C)=O [METHYL NONYL KETONE] | 20.6 (≈ 121 µM)
5 | CCCCCCCCOC(C)=O [OCTYL ACETATE] | 37.3
6 | CCCCCCCCCCC(C)=O [2-DODECANONE] | 33.8 (≈ 183 µM)
7 | CCCCCCCC(C)=O [2-NONANONE] | 118 (≈ 832 µM)

test system: Meloidogyne incognita; experiment: Nematicidal activity against second-stage juvenile Meloidogyne incognita (root-knot nematode) assessed as paralysis measured after 1 hr; format: functional, organism-based; conditions: not given; procedure, shortened: as §1

Row | SMILES | EC50 [µg/mL]
8 | CCCCCCCCCCCC(C)=O [2-TRIDECANONE] | > 500
9 | CCCCCCCC(C)O (stereo not drawn) [2-NONANOL] | 130 (≈ 899 µM)
10 | CCCCCCCCC(C)=O [2-DECANONE] | 235 (≈ 1500 µM)
11 | CCCCCCCCCC(C)=O [METHYL NONYL KETONE] | > 500
12 | CCCCCCCCOC(C)=O [OCTYL ACETATE] | 61.6
13 | CCCCCCCCCCC(C)=O [2-DODECANONE] | > 500
14 | CCCCCCCC(C)=O [2-NONANONE] | 279 (≈ 1960 µM)

test system: Meloidogyne javanica; experiment: Nematicidal activity against second-stage juvenile Meloidogyne javanica (root-knot nematode) assessed as paralysis measured after 1 day; format: functional, organism-based; conditions: 24 h; procedure, shortened: as §1

Row | SMILES | EC50 [µg/mL]
15 | CCCCCCCCCCCC(C)=O [2-TRIDECANONE] | 200 (≈ 1010 µM)
16 | CCCCCCCC(C)O (stereo not drawn) [2-NONANOL] | 137 (≈ 950 µM)
17 | CCCCCCCCC(C)=O [2-DECANONE] | 55.9 (≈ 358 µM)
18 | CCCCCCCCCC(C)=O [METHYL NONYL KETONE] | 22.5 (≈ 132 µM)
19 | CCCCCCCCOC(C)=O [OCTYL ACETATE] | 61.4
20 | CCCCCCCCCCC(C)=O [2-DODECANONE] | 59.9 (≈ 325 µM)
21 | CCCCCCCC(C)=O [2-NONANONE] | 119 (≈ 837 µM)

test system: Meloidogyne javanica; experiment: Nematicidal activity against second-stage juvenile Meloidogyne javanica (root-knot nematode) assessed as paralysis measured after 1 hr; format: functional, organism-based; conditions: not given; procedure, shortened: as §1

Row | SMILES | EC50 [µg/mL]
22 | CCCCCCCCCCCC(C)=O [2-TRIDECANONE] | > 500
23 | CCCCCCCC(C)O (stereo not drawn) [2-NONANOL] | 178 (≈ 1230 µM)
24 | CCCCCCCCC(C)=O [2-DECANONE] | > 500
25 | CCCCCCCCCC(C)=O [METHYL NONYL KETONE] | > 500
26 | CCCCCCCCOC(C)=O [OCTYL ACETATE] | 111
27 | CCCCCCCCCCC(C)=O [2-DODECANONE] | > 500
28 | CCCCCCCC(C)=O [2-NONANONE] | 357 (≈ 2510 µM)
